According to paper PMC4011022 (Molecular cell, 2014):
Read-outs that look alike come from different tables or passages of the source.

Assays:
[1] = molecular target: T1, CK2α (casein kinase-2 catalytic subunit) (Homo sapiens, UniProt P68400); assay type: binding
Method in brief: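 GST-tagged CK2α was expressed in E. coli and purified. Twenty μg, held on glutathione beads, was incubated overnight at 4 °C with [3H]IP6 (10–20 Ci/mmol) in 40 mM Tris pH 8.0, 150 mM NaCl, 1 mM MgCl2, 4% glycerol and 0.1% Triton. Unlabeled IP6 was added over a concentration series as competitor. Controls were buffer or GST alone. Data are mean ± SE of at least three independent experiments.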

[2] = molecular target: T1, CK2α (casein kinase-2 catalytic subunit); test: competition of [3H]IP6 radioligand binding to purified recombinant GST-CK2α

T1 sequence (P68400 whole entry): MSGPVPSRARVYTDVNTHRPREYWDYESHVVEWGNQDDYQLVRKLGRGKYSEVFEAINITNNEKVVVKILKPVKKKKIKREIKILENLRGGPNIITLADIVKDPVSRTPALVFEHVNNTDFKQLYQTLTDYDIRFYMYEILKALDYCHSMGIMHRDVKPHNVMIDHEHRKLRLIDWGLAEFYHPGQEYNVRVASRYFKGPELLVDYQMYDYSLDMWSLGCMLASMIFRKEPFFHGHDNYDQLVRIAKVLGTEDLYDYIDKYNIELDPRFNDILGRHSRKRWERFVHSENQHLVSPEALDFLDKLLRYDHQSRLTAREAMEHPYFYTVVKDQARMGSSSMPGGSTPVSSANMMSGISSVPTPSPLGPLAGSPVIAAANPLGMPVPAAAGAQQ

Structure (SMILES) | IC50 [1] [µM] | IC50 [2] [µM]
O=P(O)(O)O[C@H]1[C@H](OP(=O)(O)O)[C@@H](OP(=O)(O)O)[C@H](OP(=O)(O)O)[C@@H](OP(=O)(O)O)[C@H]1OP(=O)(O)O [IP6] | 14 | 
O=P(O)(O)O[C@H]1[C@@H](OP(=O)(O)O)[C@H](OP(=O)(O)O)[C@@H](OP(=O)(O)OP(=O)(O)O)[C@H](OP(=O)(O)O)[C@H]1OP(=O)(O)O [IP7] |  | ~0.4
